Active and inactive are the calls of the source. The rule behind the calls is not given here.

The test system of data set [1] is 4T1. The data set can be described thus: Antiinvasive activity in mouse 4T1 cells assessed as cell invasion rate at 10^-5 mM incubated for 24 hrs by crystal violet staining based matrigel invasion assay relative to control. To be noted: 4T1, 24 h.
Data set [2] relates to 4T1. The data set can be described thus: Induction of apoptosis in mouse 4T1 cells assessed as necrotic cells at 10^-3 mM incubated for 24 hrs by Annexin V-FITC/PI based FACS analysis (reference value: 0.47%). Format: functional. Background: In flow cytometry, cells or beads pass a laser one at a time.
The subject of data set [3] is 4T1. The data set can be described thus: Induction of apoptosis in mouse 4T1 cells assessed as viable cells at 10^-3 mM incubated for 24 hrs by Annexin V-FITC/PI based FACS analysis (reference value: 92.2%). To be noted: 4T1, 24 h, read-out: Activity. The data set is classed as functional.
For data set [4], the system named is 4T1. Description: Inhibition of cell migration in mouse 4T1 cells assessed as migration frequency at 10^-5 mM incubated for 24 hrs by crystal violet staining based transwell assay relative to control. Also noted: scale not given: the % may be the effect or the level left. The data set is classed as functional. In outline:
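Transwell migration assay on 4T1 cells after 24 h treatment. Rate was quantified from cell numbers on the underside of the porous membrane. Mean ± SD, n = 3.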

A further data set has as its system Erythrocyte. The data set can be described thus: Hemolytic activity in BALB/c mouse RBC at 3.2 mM incubated for 2 hrs by UV-Vis spectrophotometric analysis. The data set is classed as ADME, cell-based. To be noted: 3200 µM. Put shortly:
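Hemolysis assay on red blood cells with dendrimers up to 3.2 mM. Result is expressed as hemolysis rate, with under 5% taken as acceptable.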

Data set [5] concerns 4T1. The data set can be described thus: Induction of apoptosis in mouse 4T1 cells assessed as late apoptotic cells at 10^-3 mM incubated for 24 hrs by Annexin V-FITC/PI based FACS analysis (reference value: 6.62%). The data set is classed as functional.
Data set [6] deals with 4T1. The data set can be described thus: Induction of apoptosis in mouse 4T1 cells assessed as early apoptotic cells at 10^-3 mM incubated for 24 hrs by Annexin V-FITC/PI based FACS analysis (reference value: 0.76%). The data set is classed as functional.
In data set [7] the test system is 4T1. The data set can be described thus: Induction of cell death in mouse 4T1 cells incubated for 24 hrs by PI staining based inverted microscopic method. Format: functional. Put shortly:
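Live–dead staining of 4T1 cells after 24 h exposure to 0.4 mM, read by PI staining. A 0.8 mM level was also examined.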

For data set [8], the system named is 4T1. Description: Inhibition of cell migration in mouse 4T1 cells assessed as wound closure rate at 10^-5 mM measured up to 36 hrs by inverted optical microscopic method based wound healing assay (reference value: 82%). Format: functional. More on the design: scale not given: the % may be the effect or the level left. To be noted: at 10 nM.
In data set [9] the test system is 4T1. The data set can be described thus: Induction of cell cycle arrest in mouse 4T1 cells assessed as accumulation at G2/M phase at 10^-3 mM incubated for 24 hrs by PI staining based flow cytometric analysis (reference value: 19.82%). The data set is classed as functional.
Data set [10] concerns 4T1. The data set can be described thus: Inhibition of metastasis in mouse 4T1 cells assessed as disruption in F-actin arrangement at 10^-5 mM incubated for 24 hrs by Hoechst 33342 staining based confocal laser scanning microscopic method. The data set is classed as functional, cell-based. In outline:
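After 24 h treatment, 4T1 cells were stained with Alexa Fluor 488 phalloidin for F-actin and Hoechst 33342 for nuclei, then imaged by fluorescence microscopy to assess cytoskeleton and cell morphology.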

Data set [11] relates to 4T1. Description: Antiproliferative activity against mouse 4T1 cells incubated for 24 hrs by MTT assay. The data set is classed as functional, cell-based. To be noted: 4T1, 24 h. In outline:
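MTT viability assay on 4T1 cells after 24 h treatment. Concentrations included 0.1 mM and 0.2 mM, and IC50 was taken from the viability curve. Mean ± SD, n = 6.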

Data set [12] relates to 4T1. The data set can be described thus: Induction of cell cycle arrest in mouse 4T1 cells assessed as accumulation at G0/G1 phase at 10^-3 mM incubated for 24 hrs by PI staining based flow cytometric analysis (reference value: 37.78%). The data set is classed as functional.
Data set [13] has as its system 4T1. Description: Antitumour activity against mouse 4T1 cells xenografted in BALB/c mouse assessed as increase in cytotoxic tumor cell death at 10 mg/kg administered intratumorally and measured after 24 days by H and E staining based inverted optical microscopic method. Format: functional, organism-based. In outline: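 BALB/c mice bearing subcutaneous 4T1 tumours received 6 doses at 10 mg/kg body weight, matched for YSL monomer molar amount, with saline as control. Tumour sections were stained for H&E, CD31, Ki-67 and TUNEL. n = 5.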

For data set [14], the system named is 4T1. Description: Induction of cell cycle arrest in mouse 4T1 cells assessed as accumulation at S phase at 10^-3 mM incubated for 24 hrs by PI staining based flow cytometric analysis (Rvb =42.35%). To be noted: at 0.001 mM. The data set is classed as functional.
The subject of data set [15] is 4T1. Description: Inhibition of metastasis in mouse 4T1 cells assessed as formation of pseudopods at 10^-5 mM incubated for 24 hrs by SEM analysis. Format: functional, cell-based. Put shortly: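 4T1 cells treated 24 h, then imaged by scanning electron microscopy for pseudopod formation. Dendrimers were tested at 0.2 mM and the reference at 10–5 mM.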

Broadly, the IC50 is the concentration that inhibits the measured activity by half. As to `CC(=O)O[C@H]1C(=O)[C@@]2(C)[C@H]([C@H](OC(=O)c3ccccc3)[C@]3(O)C[C@H](OC(=O)[C@H](O)[C@@H](NC(=O)c4ccccc4)c4ccccc4)C(C)=C1C3(C)C)[C@]1(OC(C)=O)CO[C@@H]1C[C@@H]2O` [PACLITAXEL], the invasion rate at 0.01 µM in the data set with 4T1 [1] turned out to be 34%. In addition, the Activity is 0.62% with 4T1 [2]; 30% in the data set with 4T1 [4]; “Non-Toxic” in the data set with Erythrocyte; 36.9% in the data set with 4T1 [5]; 0.77% in the data set on 4T1 [6]; “Dose-dependent effect” in the data set on 4T1 [7]. Moreover, the Activity with 4T1 [8] is reported as 43%; in the data set on 4T1 [9], 13.02%; in the data set with 4T1 [12], 42.35%; in the data set on 4T1 [14], 44.64%. For the same molecule, in the data set with 4T1 [3], the viability at 1 µM is 61.7%. In addition, the inhibition result with 4T1 [10] is “Active”. For the same molecule, the IC50 with 4T1 [11] was found to be 1000 nM. For the same molecule, the outcome with 4T1 [13] was Active. The inhibition entry in the data set on 4T1 [15] is “inactive”.

For the origin of these results see ChEMBL document CHEMBL4406918, “Inhibitory Effects of Multivalent Polypeptides on the Proliferation and Metastasis of Breast Cancer Cells” (ACS Med Chem Lett, 2019).
